According to ChEMBL document CHEMBL1781959, “Synthesis and in vitro antitumor activity of substituted quinazoline and quinoxaline derivatives: search for anticancer agent” (Eur J Med Chem, 2011):

Columns and labels:
Format in all cases: functional
CAKI-1 = experiment: Anticancer activity against human Caki1 cells assessed as cell growth promotion at 10^-5 M after 48 hrs by SRB assay relative to control
MOLT-4 = experiment: Anticancer activity against human MOLT4 cells assessed as cell growth promotion at 10^-5 M after 48 hrs by SRB assay relative to control
SF-539 = experiment: Anticancer activity against human SF539 cells assessed as cell growth promotion at 10^-5 M after 48 hrs by SRB assay relative to control
HCT-15 = experiment: Anticancer activity against human HCT15 cells assessed as cell growth promotion at 10^-5 M after 48 hrs by SRB assay relative to control
SNB-19 = experiment: Anticancer activity against human SNB19 cells assessed as cell growth promotion at 10^-5 M after 48 hrs by SRB assay relative to control
HT-29 = experiment: Anticancer activity against human HT-29 cells assessed as cell growth promotion at 10^-5 M after 48 hrs by SRB assay relative to control
COLO 205 = experiment: Anticancer activity against human COLO205 cells assessed as cell growth promotion at 10^-5 M after 48 hrs by SRB assay relative to control
A549 = experiment: Anticancer activity against human A549 cells assessed as cell growth promotion at 10^-5 M after 48 hrs by SRB assay relative to control
OVCAR-3 = experiment: Anticancer activity against human OVCAR3 cells assessed as cell growth promotion at 10^-5 M after 48 hrs by SRB assay relative to control
SF-295 = experiment: Anticancer activity against human SF295 cells assessed as cell growth promotion at 10^-5 M after 48 hrs by SRB assay relative to control
[1] = Anticancer activity against human […] cells assessed as cell growth promotion at 10^-5 M after 48 hrs by SRB assay relative to control
OVCAR-8 = experiment: Anticancer activity against human OVCAR8 cells assessed as cell growth promotion at 10^-5 M after 48 hrs by SRB assay relative to control
IGROV-1 = experiment: Anticancer activity against human IGROV1 cells assessed as cell growth promotion at 10^-5 M after 48 hrs by SRB assay relative to control
786-0 = experiment: Anticancer activity against human 786-0 cells assessed as cell growth promotion at 10^-5 M after 48 hrs by SRB assay relative to control
PC-3 = experiment: Anticancer activity against human PC3 cells assessed as cell growth promotion at 10^-5 M after 48 hrs by SRB assay relative to control
SN12C = experiment: Anticancer activity against human SN12C cells assessed as cell growth promotion at 10^-5 M after 48 hrs by SRB assay relative to control
NCI-H226 = experiment: Anticancer activity against human NCI-H226 cells assessed as cell growth promotion at 10^-5 M after 48 hrs by SRB assay relative to control
NCI-H322M = experiment: Anticancer activity against human NCI-H322M cells assessed as cell growth promotion at 10^-5 M after 48 hrs by SRB assay relative to control
TK-10 = experiment: Anticancer activity against human TK10 cells assessed as cell growth promotion at 10^-5 M after 48 hrs by SRB assay relative to control
SF-268 = experiment: Anticancer activity against human SF268 cells assessed as cell growth promotion at 10^-5 M after 48 hrs by SRB assay relative to control
CCRF-CEM = experiment: Anticancer activity against human CCRF-CEM cells assessed as cell growth promotion at 10^-5 M after 48 hrs by SRB assay relative to control
KM12 = experiment: Anticancer activity against human KM12 cells assessed as cell growth promotion at 10^-5 M after 48 hrs by SRB assay relative to control
RXF 393 = experiment: Anticancer activity against human RXF393 cells assessed as cell growth promotion at 10^-5 M after 48 hrs by SRB assay relative to control
K562 = experiment: Anticancer activity against human K562 cells assessed as cell growth promotion at 10^-5 M after 48 hrs by SRB assay relative to control
UACC-257 = experiment: Anticancer activity against human UACC257 cells assessed as cell growth promotion at 10^-5 M after 48 hrs by SRB assay relative to control
SK-MEL-28 = experiment: Anticancer activity against human SK-MEL-28 cells assessed as cell growth promotion at 10^-5 M after 48 hrs by SRB assay relative to control
ACHN = experiment: Anticancer activity against human ACHN cells assessed as cell growth promotion at 10^-5 M after 48 hrs by SRB assay relative to control
MDA-MB-231 = experiment: Anticancer activity against human MDA-MB-231 cells assessed as cell growth promotion at 10^-5 M after 48 hrs by SRB assay relative to control
NCI/ADR-RES = experiment: Anticancer activity against human NCI/ADR-RES cells assessed as cell growth promotion at 10^-5 M after 48 hrs by SRB assay relative to control
HCC 2998 = experiment: Anticancer activity against human HCC2998 cells assessed as cell growth promotion at 10^-5 M after 48 hrs by SRB assay relative to control
SK-MEL-5 = experiment: Anticancer activity against human SK-MEL-5 cells assessed as cell growth promotion at 10^-5 M after 48 hrs by SRB assay relative to control
HOP-62 = experiment: Anticancer activity against human HOP62 cells assessed as cell growth promotion at 10^-5 M after 48 hrs by SRB assay relative to control
NCI-H23 = experiment: Anticancer activity against human NCI-H23 cells assessed as cell growth promotion at 10^-5 M after 48 hrs by SRB assay relative to control
M14 = experiment: Anticancer activity against human M14 cells assessed as cell growth promotion at 10^-5 M after 48 hrs by SRB assay relative to control
UACC-62 = experiment: Anticancer activity against human UACC62 cells assessed as cell growth promotion at 10^-5 M after 48 hrs by SRB assay relative to control
U-251 = experiment: Anticancer activity against human U251 cells assessed as cell growth promotion at 10^-5 M after 48 hrs by SRB assay relative to control
HL-60(TB) = experiment: Anticancer activity against human HL-60(TB) cells assessed as cell growth promotion at 10^-5 M after 48 hrs by SRB assay relative to control
In short: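 NCI-60 single-dose screen: compound at 10^-5 M, 48 h at 37 °C, 5% CO2; cells grown in RPMI 1640 with 5% FBS and 2 mM L-glutamine, pre-incubated 24 h before dosing. Adherent cells fixed with cold TCA; endpoint is sulforhodamine B protein staining. Percent growth of treated cells is reported relative to untreated control.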

MDA-MB-435 = experiment: Anticancer activity against human MDA-MB-435 cells assessed as cell growth promotion at 10^-5 M after 48 hrs by SRB assay relative to control
EKVX = experiment: Anticancer activity against human EKVX cells assessed as cell growth promotion at 10^-5 M after 48 hrs by SRB assay relative to control
HCT-116 = experiment: Anticancer activity against human HCT116 cells assessed as cell growth promotion at 10^-5 M after 48 hrs by SRB assay relative to control
LOX IMVI = experiment: Anticancer activity against human LOXIMVI cells assessed as cell growth promotion at 10^-5 M after 48 hrs by SRB assay relative to control
Malme-3M = experiment: Anticancer activity against human MALME-3M cells assessed as cell growth promotion at 10^-5 M after 48 hrs by SRB assay relative to control
OVCAR-5 = experiment: Anticancer activity against human OVCAR5 cells assessed as cell growth promotion at 10^-5 M after 48 hrs by SRB assay relative to control
UO-31 = experiment: Anticancer activity against human UO31 cells assessed as cell growth promotion at 10^-5 M after 48 hrs by SRB assay relative to control
MDA-MB-468 = experiment: Anticancer activity against human MDA-MB-468 cells assessed as cell growth promotion at 10^-5 M after 48 hrs by SRB assay relative to control
MCF7 = experiment: Anticancer activity against human MCF7 cells assessed as cell growth promotion at 10^-5 M after 48 hrs by SRB assay relative to control
DU-145 = experiment: Anticancer activity against human DU145 cells assessed as cell growth promotion at 10^-5 M after 48 hrs by SRB assay relative to control
SR = experiment: Anticancer activity against human SR cells assessed as cell growth promotion at 10^-5 M after 48 hrs by SRB assay relative to control

## Brc1cccc(/C=C/c2nc3ccccc3nc2SCc2nc3ccccc3[nH]2)c1
CAKI-1
  Activity: 69.32%
MOLT-4
  Activity: 84.4%
SF-539
  Activity: 101%
HCT-15
  Activity: 101%
SNB-19
  Activity: 94.19%
HT-29
  Activity: 94.19%
COLO 205
  Activity: 119%
A549
  Activity: 100%
OVCAR-3
  Activity: 92.52%
SF-295
  Activity: 100%
[1]
  Activity: 108%
OVCAR-8
  Activity: 97.32%
IGROV-1
  Activity: 101%
786-0
  Activity: 95.67%
PC-3
  Activity: 125%
SN12C
  Activity: 88.36%
NCI-H226
  Activity: 96.35%
NCI-H322M
  Activity: 95.01%
TK-10
  Activity: 103%
SF-268
  Activity: 94.82%
CCRF-CEM
  Activity: 99.77%
KM12
  Activity: 90.27%
RXF 393
  Activity: 105%
K562
  Activity: 79.2%
UACC-257
  Activity: 93.79%
SK-MEL-28
  Activity: 86.57%
ACHN
  Activity: 102%
MDA-MB-231
  Activity: 93.29%
NCI/ADR-RES
  Activity: 89.75%
HCC 2998
  Activity: 99.44%
SK-MEL-5
  Activity: 96.24%
HOP-62
  Activity: 97.73%
NCI-H23
  Activity: 93.86%
M14
  Activity: 102%
UACC-62
  Activity: 79.86%
U-251
  Activity: 90.27%
HL-60(TB)
  Activity: 96.53%
MDA-MB-435
  Activity: 90.95%
EKVX
  Activity: 79.01%
HCT-116
  Activity: 78.83%
LOX IMVI
  Activity: 91.83%
Malme-3M
  Activity: 86.98%
OVCAR-5
  Activity: 94.9%
UO-31
  Activity: 63.7%
MDA-MB-468
  Activity: 101%
MCF7
  Activity: 61.74%
DU-145
  Activity: 97.76%
SR
  Activity: 97.29%
